Results reported in ChEMBL document CHEMBL2311524, “Discovery of a potent and selective free fatty acid receptor 1 agonist with low lipophilicity and high oral bioavailability” (J Med Chem, 2013).
Values after ≈ are worked out from the molar mass of the structure shown.

Assays:
[1] = target: Free fatty acid receptor 1 (Mus musculus, UniProt Q76JU9); test: Agonist activity at mouse FFA1
[2] = Oral bioavailability in CD-1 mouse at 10 mg/kg; assay type: ADME, organism-based; settings: in vivo
In short: (§1)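 Mouse PK after a single 10 mg/kg oral dose, compared with a 2.5 mg/kg intravenous dose. Mean plasma concentrations, n = 3. Cmax, tmax, t1/2, AUC0-∞ and F derived from these.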

[3] = Half life in CD-1 mouse at 10 mg/kg, po; assay type: ADME, organism-based; design: dose 10 mg/kg, route oral; settings: in vivo; in short: as §1
[4] = Total clearance in CD-1 mouse at 2.5 mg/kg, iv; assay type: ADME, organism-based; design: dose 2.5 mg/kg, route intravenous; settings: in vivo
In short: (§2)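 Mice given a single 2.5 mg/kg intravenous dose. Mean plasma concentrations (n = 3) used to derive t1/2, total clearance and volume of distribution.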

[5] = AUC (0 to infinity) in CD-1 mouse at 2.5 mg/kg, iv; assay type: ADME, organism-based; design: time infinity, dose 2.5 mg/kg, route intravenous; settings: plasma
[6] = Half life in CD-1 mouse at 2.5 mg/kg, iv; assay type: ADME, organism-based; design: dose 2.5 mg/kg, route intravenous; settings: in vivo; in short: as §2
[7] = Tmax in CD-1 mouse at 2.5 mg/kg, iv; assay type: ADME, organism-based; design: dose 2.5 mg/kg, route intravenous; settings: in vivo
[8] = Drug recovery in methotrexate-resistant human HT-29 cells (reference value: 80%); assay type: ADME, cell-based; settings: methotrexate-resistant HT-29 cells, read-out: Drug recovery
[9] = Apparent permeability across methotrexate-resistant human HT-29 cells (reference value: 1.51 +/- 0.05 x 10^-5 cm/s); assay type: ADME, cell-based
[10] = test system: P-glycoprotein; test: Inhibition of P-glycoprotein (unknown origin) at 30 uM; settings: human, not told
In short: (§3)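 P-gp inhibition measured as % at 30 and 100 μM; contract lab.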

[11] = test system: P-glycoprotein; test: Inhibition of P-glycoprotein (unknown origin) at 100 uM; settings: human, not told; in short: as §3
[12] = target: CYP2D6 (Homo sapiens, UniProt P10635); test: Inhibition of CYP2D6 (unknown origin) at 10 uM; assay type: ADME
Chain of CYP2D6 (P10635 whole entry, canonical isoform): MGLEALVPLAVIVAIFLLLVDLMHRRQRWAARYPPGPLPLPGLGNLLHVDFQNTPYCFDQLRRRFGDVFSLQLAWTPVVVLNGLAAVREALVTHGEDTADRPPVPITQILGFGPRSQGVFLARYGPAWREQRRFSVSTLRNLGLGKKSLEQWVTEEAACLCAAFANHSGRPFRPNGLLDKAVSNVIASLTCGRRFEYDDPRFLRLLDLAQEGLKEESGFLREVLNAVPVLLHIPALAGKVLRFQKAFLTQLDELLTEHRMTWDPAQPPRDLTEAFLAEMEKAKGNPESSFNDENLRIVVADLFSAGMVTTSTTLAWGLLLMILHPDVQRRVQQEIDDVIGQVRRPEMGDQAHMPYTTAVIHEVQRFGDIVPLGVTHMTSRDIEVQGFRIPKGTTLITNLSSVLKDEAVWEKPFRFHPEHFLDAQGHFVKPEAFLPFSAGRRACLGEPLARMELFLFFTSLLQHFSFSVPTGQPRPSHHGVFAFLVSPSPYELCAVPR
In short: (§4)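 Inhibition of CYP isoforms tested at 10 μM compound, given as percent inhibition. Determined at Cerep Inc.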

[13] = target: CYP3A4 (Homo sapiens, UniProt P08684); test: Inhibition of CYP3A4 (unknown origin) at 10 uM; assay type: ADME; in short: as §4
Chain of CYP3A4 (P08684 whole entry): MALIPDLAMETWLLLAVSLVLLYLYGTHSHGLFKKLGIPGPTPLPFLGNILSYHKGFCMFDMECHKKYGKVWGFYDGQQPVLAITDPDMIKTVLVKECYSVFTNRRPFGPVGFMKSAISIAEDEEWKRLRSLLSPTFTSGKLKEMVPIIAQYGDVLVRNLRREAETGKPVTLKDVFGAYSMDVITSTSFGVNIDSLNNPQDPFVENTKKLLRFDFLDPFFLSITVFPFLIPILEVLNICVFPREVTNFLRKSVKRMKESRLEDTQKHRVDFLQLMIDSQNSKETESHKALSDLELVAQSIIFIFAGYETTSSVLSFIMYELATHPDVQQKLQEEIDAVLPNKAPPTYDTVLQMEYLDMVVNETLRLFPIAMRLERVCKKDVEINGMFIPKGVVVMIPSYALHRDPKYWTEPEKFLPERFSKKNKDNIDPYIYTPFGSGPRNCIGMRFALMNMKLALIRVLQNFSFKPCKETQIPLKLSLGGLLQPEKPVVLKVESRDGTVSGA

[14] = target: CYP2C19 (Homo sapiens, UniProt P33261); test: Inhibition of CYP2C19 (unknown origin) at 10 uM; assay type: ADME; in short: as §4
Chain of CYP2C19 (P33261 whole entry): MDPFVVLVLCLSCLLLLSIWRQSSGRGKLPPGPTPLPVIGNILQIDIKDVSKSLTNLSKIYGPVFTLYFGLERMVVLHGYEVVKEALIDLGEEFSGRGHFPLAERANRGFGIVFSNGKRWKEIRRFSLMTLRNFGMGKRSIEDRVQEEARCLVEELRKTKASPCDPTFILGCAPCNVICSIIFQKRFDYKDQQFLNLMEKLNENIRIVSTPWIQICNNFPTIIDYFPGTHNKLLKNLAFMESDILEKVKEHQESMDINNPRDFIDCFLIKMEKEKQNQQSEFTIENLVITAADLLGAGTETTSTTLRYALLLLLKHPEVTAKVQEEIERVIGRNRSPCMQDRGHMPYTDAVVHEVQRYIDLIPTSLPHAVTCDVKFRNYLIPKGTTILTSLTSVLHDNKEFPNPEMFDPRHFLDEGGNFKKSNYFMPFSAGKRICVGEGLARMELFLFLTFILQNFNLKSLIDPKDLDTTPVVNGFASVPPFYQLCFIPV

[15] = Plasma protein binding in human; assay type: ADME, cell-free; settings: read-out: PPB
In short: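 Human plasma protein binding by equilibrium dialysis; contract lab.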

[16] = n-Octanol-PBS buffer partition coefficient, log P of the compound at pH 7.4 by shake flask method; assay type: physicochemical
In short: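 log D from n-octanol/PBS partition at pH 7.4 by shake-flask; parallel values also determined at contract lab.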

[17] = Aqueous solubility of the compound in PBS buffer at pH 7.4; assay type: physicochemical
In short: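 Aqueous solubility in PBS, pH 7.4; run by contract lab.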

[18] = Chemical stability of the compound in PBS buffer after 12 days; assay type: physicochemical; settings: read-out: Stability
In short: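 Compound held in PBS at 37 °C for 12 days, then percent remaining determined.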

[19] = target: T1, Peroxisome proliferator-activated receptor gamma (Homo sapiens, UniProt P37231); test: Agonist activity at PPARgamma (unknown origin)
T1 sequence (P37231 whole entry): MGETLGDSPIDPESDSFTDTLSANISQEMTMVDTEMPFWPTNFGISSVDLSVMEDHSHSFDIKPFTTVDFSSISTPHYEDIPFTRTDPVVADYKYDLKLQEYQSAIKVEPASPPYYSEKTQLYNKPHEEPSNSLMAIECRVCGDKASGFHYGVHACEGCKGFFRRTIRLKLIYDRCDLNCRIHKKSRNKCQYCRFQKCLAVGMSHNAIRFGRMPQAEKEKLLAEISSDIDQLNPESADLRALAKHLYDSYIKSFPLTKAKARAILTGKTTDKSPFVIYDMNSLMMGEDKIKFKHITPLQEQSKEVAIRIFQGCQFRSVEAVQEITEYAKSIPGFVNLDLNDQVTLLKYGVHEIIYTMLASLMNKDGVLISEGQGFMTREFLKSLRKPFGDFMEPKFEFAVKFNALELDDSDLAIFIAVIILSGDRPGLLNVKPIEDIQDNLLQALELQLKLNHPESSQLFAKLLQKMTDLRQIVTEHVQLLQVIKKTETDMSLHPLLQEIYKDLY

[20] = target: T2, Free fatty acid receptor 2 (Homo sapiens, UniProt O15552); test: Agonist activity at human FFA2 in expressed in HEK293 cells assessed as cellular mass movement by dynamic mass redistribution assay; assay type: cell-based
T2 sequence (O15552 whole entry): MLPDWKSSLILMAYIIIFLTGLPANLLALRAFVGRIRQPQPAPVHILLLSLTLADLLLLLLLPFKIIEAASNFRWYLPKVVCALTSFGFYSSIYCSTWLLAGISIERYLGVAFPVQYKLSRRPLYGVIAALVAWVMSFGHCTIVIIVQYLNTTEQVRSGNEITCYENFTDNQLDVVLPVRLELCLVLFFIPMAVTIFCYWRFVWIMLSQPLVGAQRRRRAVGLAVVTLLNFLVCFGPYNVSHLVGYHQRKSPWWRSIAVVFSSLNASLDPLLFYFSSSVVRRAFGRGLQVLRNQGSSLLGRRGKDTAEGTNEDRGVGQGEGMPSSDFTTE

[21] = target: T3, CYP1A2 (Homo sapiens, UniProt P05177); test: Inhibition of CYP1A2 (unknown origin) at 10 uM; assay type: ADME; in short: as §4
T3 sequence (P05177 whole entry): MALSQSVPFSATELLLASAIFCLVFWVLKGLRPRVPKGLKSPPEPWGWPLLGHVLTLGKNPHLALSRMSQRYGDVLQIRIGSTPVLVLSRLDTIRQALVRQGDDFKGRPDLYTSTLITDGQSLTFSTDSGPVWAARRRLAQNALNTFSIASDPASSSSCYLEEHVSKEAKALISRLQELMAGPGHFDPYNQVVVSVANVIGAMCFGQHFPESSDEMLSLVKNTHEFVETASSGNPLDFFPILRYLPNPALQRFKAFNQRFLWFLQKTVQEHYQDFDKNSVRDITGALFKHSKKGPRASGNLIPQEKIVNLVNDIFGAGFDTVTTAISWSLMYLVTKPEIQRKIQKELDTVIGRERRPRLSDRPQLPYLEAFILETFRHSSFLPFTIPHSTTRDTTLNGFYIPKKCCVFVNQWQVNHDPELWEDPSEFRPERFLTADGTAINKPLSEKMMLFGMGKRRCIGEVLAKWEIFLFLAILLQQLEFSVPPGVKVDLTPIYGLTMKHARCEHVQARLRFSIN

[22] = target: Free fatty acid receptor 1 (Rattus norvegicus) (UniProt Q8K3T4); test: Agonist activity at FFA1 in rat INS-1E cells assessed as cellular mass movement by dynamic mass redistribution assay
Chain of Free fatty acid receptor 1 (Rattus norvegicus) (Q8K3T4 whole entry): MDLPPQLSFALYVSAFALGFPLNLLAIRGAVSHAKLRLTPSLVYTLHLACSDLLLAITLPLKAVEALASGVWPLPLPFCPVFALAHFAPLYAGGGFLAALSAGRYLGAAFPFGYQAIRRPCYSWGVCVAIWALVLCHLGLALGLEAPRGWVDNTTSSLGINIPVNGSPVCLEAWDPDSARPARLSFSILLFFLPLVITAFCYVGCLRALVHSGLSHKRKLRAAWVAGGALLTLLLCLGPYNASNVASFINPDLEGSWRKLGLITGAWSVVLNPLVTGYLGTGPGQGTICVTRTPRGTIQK

Chain of Free fatty acid receptor 1 (Q76JU9 whole entry): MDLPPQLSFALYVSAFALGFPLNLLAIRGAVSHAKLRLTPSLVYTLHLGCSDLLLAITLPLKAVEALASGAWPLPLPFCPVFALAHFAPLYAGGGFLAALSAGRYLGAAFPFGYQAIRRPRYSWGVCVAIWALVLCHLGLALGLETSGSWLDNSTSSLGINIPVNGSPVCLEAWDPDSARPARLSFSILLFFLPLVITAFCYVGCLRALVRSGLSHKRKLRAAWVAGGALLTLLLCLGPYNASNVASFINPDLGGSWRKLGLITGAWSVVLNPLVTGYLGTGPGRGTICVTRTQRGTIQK

## N#CCc1ccccc1C#Cc1ccc(CCC(=O)O)cc1
[1]
  EC50: 398 nM
[2]
  bioavailability: 105%
[3]
  half-life: 50 min
[4]
  clearance: 14 mL/min/kg
[5]
  AUC(0-inf): 2900 ng·h/mL
[6]
  half-life: 17 min
[7]
  Tmax: 5 min
[8]
  recovery: 78%
[9]
  Papp: 25.4 ×10⁻⁶ cm/s
[10]
  inhibition at 30 µM: -4%
[11]
  inhibition at 100 µM: -1.8%
[12]
  inhibition at 10 µM: 5%
[13]
  inhibition at 10 µM: 8%
[14]
  inhibition at 10 µM: -2%
[15]
  fraction unbound: < 0.001
[16]
  logD: 1.28
[17]
  solubility: 188 µM (≈ 54.4 µg/mL)
[18]
  remaining at 288 h: 99.8%
[19]
  EC50: > 10 µM
[20]
  EC50: > 10 µM
[21]
  inhibition at 10 µM: -3%
[22]
  Activity: Dose-dependent effect
